Screens from PubChem BioAssay.
A selection: hits, their analogues and other compounds. The true share with any hit is near 1.9%.
procasp7 counter – counter-screen for procaspase-3 activators: activators of human procaspase-7; P55210; recombinant procaspase-7, Ac-DEVD-pNA absorbance 405 nm; D23A/D198A/D206A triple mutant, cannot self-cleave; scale: DMSO 0, 5 µM enzyme 100; activation, % at 8.5 µM; 330,000 tested, 0.093% active; AID 463210;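 active means percent activation above the screen-wide mean plus 3 SD, cut at about 25% in these data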
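Replicates: singlicate. Assay system: Procaspase-7 triple mutant (PC-7 D3A). Signal: 405 nm absorbance of p-nitroaniline. Times: 1 h preincubation, 2 h reaction. Buffer or medium: Zinc-free HEPES pH 7.4 with 300 mM NaCl, 0.01% Triton X-100. Also added: DEVD-pNA substrate. Benchmarks: DMSO wells as 0%, DMSO with 5 µM added PC-7 as 100%.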
Arrestin-AP2 inh – human beta-arrestin and AP2 interaction inhibition. FITC-arrestin peptide / GST-AP2 beads, flow cytometry; AP2 beta2 appendage carries R879A mutation. inhibition, % at 10 µM. 340,000 tested, 0.31% active. AID 504490;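 active means inhibition above a set limit, near 3 SD of compounds lacking own fluorescence, cut at about 54% in these data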
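Material – GST-tagged AP2 beta2-adaptin appendage (R879A) on 4 µm glutathione beads · Probe or stimulus – fluorescein-tagged arrestin peptide at 50 nM final · Timing – 12 min plus 1 h, RT · Detection – bead flow cytometry, FITC channel · Read-out basis – inhibition as reduced fluorescein signal on beads, percent · Medium – PBS plus Tween 20 (0.05%) and BSA (0.1%)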
sPLA2-III inh – Inhibits HGIII-sPLA2 liposome hydrolysis, primary screen; inhibition, % at 12.2 µM; QFRET BODIPY PC-A2 liposome hydrolysis, fluorescence; Q9NZ20; 370,000 tested, 0.56% active;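 active means inhibition above mean plus 3 SD of compounds lying within the high and low control bounds, cut at about 19% in these data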
PLCb3 inh – PLC-beta3 (human) inhibition, primary screen. Q01970. Purified PLC-beta3, fluorogenic substrate, fluorescence. inhibition, % at 12.2 µM. 370,000 tested, 0.18% active. AID 720704; in the data active means inhibition above about 11%
proCasp3 act – activates human procaspase-3. P42574. recombinant procaspase-3 D3A, Ac-DEVD-pNA absorbance 405 nm. activation, % at 8.5 µM. 330,000 tested, 0.11% active. AID 463141;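 active means activation above the mean of all tested compounds plus 3 SD, cut at about 21% in these data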
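Test system: Procaspase-3 D3A mutant; medium: Zinc-free HEPES/NaCl buffer with 0.01% Triton X-100 at pH 7.4; reagent: DEVD-pNA substrate; doses: one concentration, 8.5 µM nominal, 0.8% DMSO; times: 1 h preincubation plus 2 h reaction at 25 °C; signal: Epi-absorbance at 405 nm of released p-nitroaniline, 0 and 120 min; replicates: singlicate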
PLC-gamma1 inh – PLC-gamma1 (human) inhibition, primary screen; purified PLC-gamma1, fluorogenic substrate, fluorescence; AID 720700; 370,000 tested, 0.84% active; inhibition, % at 12.2 µM; P19174; in the data active means inhibition above about 9.5%
sPLA2 confirm – human GIII-sPLA2 inhibition, confirmation | 2,000 tested, 34% active | recombinant hGIII-sPLA2, BODIPY PC-A2 QFRET fluorescence | inhibition, % at 12.2 µM | shares compounds with sPLA2-III inh;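 active means mean inhibition across triplicates above the hit cutoff set in the earlier primary screen, cut at about 19% in these data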
BODIPY interf – counter-screen for HGIII-sPLA2 inhibitors: 535nm fluorescence interference. shares compounds with sPLA2-III inh. BODIPY FL product fluorescence interference, QFRET. 2,000 tested, 8.5% active. inhibition, % at 12.2 µM. AID 743282;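 active means average inhibition above the solvent-only control mean plus 3 SD, cut at about 6% in these data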
BODIPY interf DR – 535nm optical interference dose response, HGIII-sPLA2 counter-screen; shares compounds with sPLA2-III inh; BODIPY FL product fluorescence interference, cell-free; IC50, µM; 240 tested, under 10 active;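 active means IC50 at or below 10 µM; inactive means IC50 above 10 µM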
Of the large screens only hits and unclear results are named; the others gave an inactive call (follow-up assays come after a bar, where shown); ! = not confirmed by another sample.

O=C(Cc1cnn(-c2ccccc2)c1)c1ccc(O)c(O)c1O	sPLA2-III inh 24 | sPLA2 confirm inactive | BODIPY interf inactive
Cc1cc(C)cc(NC(=O)OC2CCC23CCCCC3)c1 (stereo not given)	none (no result: procasp7 counter, Arrestin-AP2 inh, proCasp3 act)
O=C(Nc1ccc(Cl)cc1Cl)NC1CCN(S(=O)(=O)c2ccc(F)cc2)CC1	sPLA2-III inh 21 | sPLA2 confirm inactive | BODIPY interf inactive
Cc1onc(-c2ccccc2)c1C(=O)NCc1ccc2c(c1)OCO2	none
Cc1ccccc1NC(=O)Nc1ccccn1	sPLA2-III inh 20 | sPLA2 confirm inactive | BODIPY interf inactive
COC(=O)c1c(NC(=O)CSc2nc3ccccc3c(=O)n2Cc2ccco2)sc(C)c1C	sPLA2-III inh 19 | sPLA2 confirm inactive | BODIPY interf inactive
O=[N+]([O-])c1cccc(NCCCN2CCC(C(O)(c3ccccc3)c3ccccc3)CC2)c1	none (no result: procasp7 counter, Arrestin-AP2 inh, proCasp3 act)
O=S(=O)(O)c1cc(O)ccc1O	none
CN(C)c1ccc(NC(=O)c2cccc(C(=O)Nc3ccc(N(C)C)cc3)n2)cc1	sPLA2-III inh 28 | sPLA2 confirm 36 | BODIPY interf inactive | BODIPY interf DR inactive
Nn1c(SCC(=O)Nc2ccc(Br)cn2)nnc1-c1n[nH]c2c1CCC2	none (no result: procasp7 counter, Arrestin-AP2 inh, proCasp3 act)
Cc1ccc(C(=O)OCC(=O)Nc2cccc(Br)c2)s1	none (no result: procasp7 counter, Arrestin-AP2 inh, proCasp3 act)
CC(C)C(=O)NC(c1ccc(Cl)cc1Cl)c1ccc2cccnc2c1O (stereo not given)	sPLA2-III inh 25 | sPLA2 confirm 32 | BODIPY interf inactive
Cc1cccc([C@H](NC(=O)OC(C)(C)C)C(=O)OC(C)(C)C)c1	none
CC1CCCC(C)N1NC(=S)Nc1ccc(OC(F)F)cc1 (stereo not given)	sPLA2-III inh 19.4 | sPLA2 confirm 20.0 | BODIPY interf inactive
Oc1ccc(CCc2c(F)cccc2F)c2cccnc12	none (no result: procasp7 counter, Arrestin-AP2 inh, proCasp3 act)
CC(=O)c1ccc(-n2nnnc2SCC(=O)Nc2sc(C)c(C)c2C#N)cc1	sPLA2-III inh 19 | sPLA2 confirm inactive | BODIPY interf inactive
CC1Sc2ccccc2N(Cc2ccc(OC(F)(F)F)cc2)C1=O (stereo not given)	none (no result: procasp7 counter, Arrestin-AP2 inh, proCasp3 act)
Cc1ccc(-n2c(SCC(=O)Nc3ccc4cn[nH]c4c3)nnc2-c2ccccc2)cc1	none (no result: procasp7 counter, Arrestin-AP2 inh, proCasp3 act)
CCOC(=O)[C@]12CCCCC/C=C\1N(Cc1ccc(OC)cc1)C(=O)[C@H]2CC(=O)NCc1ccccc1	none (no result: procasp7 counter, Arrestin-AP2 inh, proCasp3 act)
CCCCN(CCCC)C(=S)NC(=O)c1ccccc1Cl	sPLA2-III inh 30.2 | sPLA2 confirm inactive | BODIPY interf inactive
Cc1onc(-c2ccccc2)c1C(=O)NNC(=S)NC(=O)c1ccc2c(c1)OCO2	sPLA2-III inh 27.2 | sPLA2 confirm 42.5 | BODIPY interf inactive | BODIPY interf DR inactive
COc1cccc(-n2c(N)c(C#N)c3ccc([N+](=O)[O-])cc3c2=O)c1	sPLA2-III inh 26 (no result: Arrestin-AP2 inh) | sPLA2 confirm inactive | BODIPY interf inactive
Cc1onc(-c2ccccc2)c1C(=O)NC(=S)NNC(=O)c1cc(-c2ccc(F)cc2)n[nH]1	sPLA2-III inh 28.8 | sPLA2 confirm 41.5 | BODIPY interf inactive
CCOC(=O)[C@H]1[C@H]2COc3cc(OC)ccc3[C@@H]2N2C(=O)c3cc(F)ccc3NC(=O)[C@@]12C	sPLA2-III inh 31 | sPLA2 confirm inactive | BODIPY interf inactive
COc1ccccc1-c1csc(C(O)c2ccc(F)c(F)c2)n1 (stereo not given)	none (no result: procasp7 counter, Arrestin-AP2 inh, proCasp3 act)
CCOC(=O)CN1C(=O)NC2(CCCc3ccccc32)C1=O (stereo not given)	none
Cc1cccc(NC(=O)CN2CCN(C(=O)C3CCC3)CC2)c1C	sPLA2-III inh 21 | sPLA2 confirm inactive | BODIPY interf inactive
CCOC(=O)C1=C(COC(=O)/C=C/c2ccccc2)NC(=O)NC1C (stereo not given)	none
O=C(NCc1ccccc1)[C@@H]1CCCN1C(=O)[C@H]1CCCN1C(=O)c1ccc(Cl)cc1	sPLA2-III inh 21 (no result: procasp7 counter, Arrestin-AP2 inh, proCasp3 act) | sPLA2 confirm inactive | BODIPY interf inactive
CCCCc1ccc2nc(NC(=O)c3ccco3)sc2c1	none (no result: procasp7 counter, Arrestin-AP2 inh, proCasp3 act)
CCOC(=O)N1CCN(C(=O)C[C@H]2C[C@@]3(C(=O)OC)C(=C[C@H](COCc4ccccc4)O[C@@H]3C)N(Cc3cccc4ccccc34)C2=O)CC1	none (no result: procasp7 counter, Arrestin-AP2 inh, proCasp3 act)
Cc1ccc(S(=O)(=O)N2CCOCC2)cc1C(=O)N(C)CCOc1ccc(Cl)cc1	none (no result: sPLA2-III inh, PLCb3 inh, PLC-gamma1 inh)
CC1CCCC(C)N1C(=O)COC(=O)c1ccc(F)c(S(=O)(=O)N2CCOCC2)c1 (stereo not given)	none
O=C(NNC(=S)NCc1ccccc1)c1ccccc1OC(F)F	sPLA2-III inh 20 | sPLA2 confirm 31 | BODIPY interf inactive | BODIPY interf DR inactive
COc1cc(C(=O)NNC(=S)NC(=O)c2ccc(Cl)cc2)cc(OC)c1OC	sPLA2-III inh 25.9 | sPLA2 confirm 30.0 | BODIPY interf inactive | BODIPY interf DR inactive
CCC(C)NC(=S)N(Cc1cc2cc(C)ccc2n2nnnc12)CC(C)(C)NC(C)C (stereo not given)	sPLA2-III inh 21 | sPLA2 confirm inactive | BODIPY interf inactive
Nc1nc(N)c2cc(CNc3ccc(Cl)c(Cl)c3)ccc2n1	sPLA2-III inh 23.0 (no result: procasp7 counter, Arrestin-AP2 inh, proCasp3 act) | sPLA2 confirm inactive | BODIPY interf inactive
CC(C)c1ccccc1NC(=S)NCC1(N(C)C)CCCCC1	sPLA2-III inh 20 | sPLA2 confirm 26 | BODIPY interf inactive
COC(=O)[C@H](CC(C)C)N(CCCc1cn(Cc2ccccc2)nn1)S(=O)(=O)c1ccc(F)cc1Br	none (no result: procasp7 counter, Arrestin-AP2 inh, proCasp3 act)
CC(Oc1ccccc1F)c1nnc(SCC(=O)NCc2ccc3c(c2)OCO3)o1 (stereo not given)	sPLA2-III inh 84 | sPLA2 confirm inactive | BODIPY interf inactive
O=C(CN1C(=O)c2cccnc2Oc2ccc(Cl)cc21)NC1CCCCC1	none
COC(=O)c1cnn(-c2ccc(F)cc2F)c1/C=N/NC(=S)Nc1ccccc1	sPLA2-III inh 22 (no result: procasp7 counter, Arrestin-AP2 inh, proCasp3 act) | sPLA2 confirm 20 | BODIPY interf inactive
COc1ccc(OC)c(NC(=O)COC(=O)Cc2ccc(Br)cc2)c1	none
Cc1ccccc1C(=O)NC(=S)NCC(=O)c1ccccc1	none
CCCCN(CC)S(=O)(=O)c1ccc(C(=O)N=c2sc3cc(NC(C)=O)ccc3n2C)cc1	sPLA2-III inh 20 | sPLA2 confirm inactive | BODIPY interf inactive
CCOC(=O)C1(C)CCCN1C(=O)c1ccc(C)cc1 (stereo not given)	none (no result: procasp7 counter, Arrestin-AP2 inh, proCasp3 act)
Nc1ccc2nc(-c3ccc(N)c(Cl)c3)[nH]c2c1	sPLA2-III inh 21 | sPLA2 confirm inactive | BODIPY interf inactive
O=C(NNC(=S)Nc1cccc(C(F)(F)F)c1)c1cccc(Cl)c1	sPLA2-III inh 24 | sPLA2 confirm 33 | BODIPY interf 6.5
